# Test results: publication PMC11303814 (Nature Communications, 2024)
# Changes are numbered by the printed parent chain.
# Assays:
# Type in all cases: cell-based
# [1] = molecular target: T1, rP2X7-Q143A (Rattus norvegicus, UniProt Q64663, Q143A); test: TEVC dose response; settings: read-out: EC50 (apparent affinity), mean ± SD, triplicate
# T1 sequence (Q64663 1-595 Q143A): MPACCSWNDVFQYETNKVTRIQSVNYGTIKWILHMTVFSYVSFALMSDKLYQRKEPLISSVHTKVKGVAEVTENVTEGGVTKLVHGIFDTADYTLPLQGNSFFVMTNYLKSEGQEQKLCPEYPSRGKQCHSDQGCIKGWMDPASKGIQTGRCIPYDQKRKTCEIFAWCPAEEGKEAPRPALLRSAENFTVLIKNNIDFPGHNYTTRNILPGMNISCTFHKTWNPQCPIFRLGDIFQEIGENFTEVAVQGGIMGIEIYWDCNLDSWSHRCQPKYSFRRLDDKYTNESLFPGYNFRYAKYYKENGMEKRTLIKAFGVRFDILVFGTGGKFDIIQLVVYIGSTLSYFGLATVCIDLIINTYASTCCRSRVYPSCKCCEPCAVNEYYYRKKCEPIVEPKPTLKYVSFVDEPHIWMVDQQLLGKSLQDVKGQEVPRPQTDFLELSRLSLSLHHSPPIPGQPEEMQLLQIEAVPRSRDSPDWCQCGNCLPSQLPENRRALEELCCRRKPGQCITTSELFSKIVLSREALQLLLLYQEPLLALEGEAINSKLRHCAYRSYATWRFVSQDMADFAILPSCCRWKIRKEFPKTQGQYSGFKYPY
# Procedure, shortened: (§1)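 TEVC was run on Xenopus oocytes ~20 h after injection of wild-type or mutant rP2X7 mRNA, in pH 7.4 HEPES buffer with 0.1 mM flufenamic acid. Receptors were facilitated at 100 µM before recording. Dilution series: ATP 1.5 mM–2 µM (7 points), BzATP 300–0.14 µM (8 points). Responses were normalized to the largest concentration, fitted by nonlinear regression for EC50, and averaged across triplicates (mean ± SD).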
# [2] = molecular target: T2, rP2X7 K127A (Rattus norvegicus, UniProt Q64663, K127A); test: TEVC dose response; settings: read-out: EC50 (apparent affinity), mean ± SD, triplicate
# T2 sequence (Q64663 1-595 K127A): T1 sequence (Q64663 1-595 Q143A) with K127A, A143Q
# Procedure, shortened: as §1
# [3] = molecular target: T3, rP2X7-I214A (Rattus norvegicus, UniProt Q64663, I214A); test: TEVC dose response; settings: read-out: EC50 (apparent affinity), mean ± SD, triplicate
# T3 sequence (Q64663 1-595 I214A): T1 sequence (Q64663 1-595 Q143A) with A143Q, I214A
# Procedure, shortened: as §1
# [4] = molecular target: T4, rP2X7-I214G (Rattus norvegicus, UniProt Q64663, I214G); test: TEVC deactivation time; settings: after 100 μM ATP or 10 μM BzATP
# T4 sequence (Q64663 1-595 I214G): T1 sequence (Q64663 1-595 Q143A) with A143Q, I214G
# Procedure, shortened: (§2)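 Xenopus oocytes injected with 50 nL of 10 ng/µL mutant rP2X7 mRNA, expressed ~20 h, clamped in pH 7.4 HEPES buffer with 0.1 mM flufenamic acid and EDTA. Currents were evoked by 100 µM ATP or 10 µM BzATP. τ is the time for current to return to 63% of baseline after agonist removal, from a one- or two-phase decay fit. Done in triplicate over first to third applications per oocyte; mean ± SD.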
# [5] = molecular target: T1, rP2X7-Q143A; test: TEVC deactivation time; settings: after 100 μM ATP or 10 μM BzATP
# Procedure, shortened: as §2
# [6] = molecular target: T4, rP2X7-I214G; test: TEVC dose response; settings: read-out: EC50 (apparent affinity), mean ± SD, triplicate
# Procedure, shortened: as §1
compound,measurement,setting,value
Nc1ncnc2c1ncn2[C@@H]1O[C@H](COP(=O)(O)OP(=O)(O)OP(=O)(O)O)[C@@H](O)[C@H]1O [ATP],EC50,[1],113 ± 30 µM
same,EC50,[2],22 ± 3 µM
same,EC50,[3],68 ± 11 µM
same,deactivation lifetime τ,[4],2.9 ± 0.2 s
same,deactivation lifetime τ,[5],1.2 ± 0.1 s
same,EC50,[6],171 ± 14 µM
BzATP,EC50,[1],8.5 ± 3.2 µM
same,EC50,[2],2.9 ± 0.4 µM
same,EC50,[3],2.5 ± 0.8 µM
same,deactivation lifetime τ,[4],8.9 ± 2.2 s
same,deactivation lifetime τ,[5],7.1 ± 0.6 s
same,EC50,[6],8 ± 1 µM
